# Calls of active or inactive are those of the source. No cut-off for these calls is given here.
# Assays:
# CYP1A2 = target: T1, CYP1A2 (Homo sapiens, UniProt P05177); assay: Inhibition of CYP1A2 at 3 uM; assay type: ADME
# T1 sequence (P05177 whole entry): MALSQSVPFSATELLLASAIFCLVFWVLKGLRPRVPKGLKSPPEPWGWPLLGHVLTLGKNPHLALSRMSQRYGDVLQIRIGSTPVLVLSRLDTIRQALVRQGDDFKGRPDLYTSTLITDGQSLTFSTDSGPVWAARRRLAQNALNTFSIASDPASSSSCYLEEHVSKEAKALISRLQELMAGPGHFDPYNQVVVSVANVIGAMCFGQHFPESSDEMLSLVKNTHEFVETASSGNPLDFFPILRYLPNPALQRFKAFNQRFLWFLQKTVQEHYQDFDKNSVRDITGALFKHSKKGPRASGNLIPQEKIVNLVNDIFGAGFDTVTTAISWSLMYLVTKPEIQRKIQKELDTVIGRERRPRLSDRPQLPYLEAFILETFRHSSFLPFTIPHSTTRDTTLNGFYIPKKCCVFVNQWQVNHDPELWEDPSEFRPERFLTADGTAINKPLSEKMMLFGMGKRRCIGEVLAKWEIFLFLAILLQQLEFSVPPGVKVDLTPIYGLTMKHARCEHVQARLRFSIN
# Method in brief: (§1)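 CYP inhibition was tested at 3 and 30 μM and reported as percent inhibition. The assay was run by a contract lab.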
# [1] = AUC last in mouse at 10 mg/kg, po by HPLC analysis; assay type: ADME, organism-based; design: time 0 - last, dose 10 mg/kg, route oral; conditions: plasma
# Method in brief: (§2)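 Mice of 20–30 g, 6–8 weeks old, dosed i.v. or orally. Blood was drawn at 3, 10, 30, 60, 120, 240, 360 and 480 min into lithium-heparin tubes, spun at 2500 × g for 15 min at 4°C within 1 h and stored at −20°C. Plasma was analysed by HPLC, 3 mice per time point. AUC was calculated by the linear/log trapezoidal method.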
# [2] = Cmax in mouse at 10 mg/kg, po by HPLC analysis; assay type: ADME, organism-based; design: dose 10 mg/kg, route oral; conditions: in vivo; method in brief: as §2
# CYP2C19 = CYP2C19 (Homo sapiens, UniProt P33261); assay: Inhibition of CYP2C19 at 30 uM; assay type: ADME; method in brief: as §1
# Mus musculus [3] = assay: Antidepressant activity in C57BL/J6 mouse assessed as reduction of immobility at 2.5 mg/kg, po administered qd for 21 days recorded in last 4 mins by forced swim test; assay type: functional; design: scale not given: the % may be the effect or the level left
# Method in brief: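 Male C57BL/6J mice, 2–3 months old, were gavaged daily for 21 days with drug (5 or 2.5 mg/kg) or saline and adapted to the test room for 2 days. With no preswim, each mouse was placed for 6 min in a 16-cm cylinder of 24 °C water, 14 cm deep. Immobility in the last 4 min was scored blind and compared by unpaired t-test (n=6 or 8).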
# [4] = AUC last in mouse at 3 mg/kg, iv by HPLC analysis; assay type: ADME, organism-based; design: time 0 - last, dose 3 mg/kg, route intravenous; conditions: plasma; method in brief: as §2
# [5] = Metabolic stability in human liver microsomes assessed as remaining parent compound at 1 uM after 1 hr in the presence of […]; assay type: ADME, Microsome; conditions: read-out: Stability
# Method in brief: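 Human liver microsomes were incubated with test compound at 1 μM for 1 h. Percent parent remaining was measured with cofactor and in a cofactor-free control. The work was done by a contract lab.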
# HepG2 = assay: Genotoxicity in human HepG2 cells assessed as induction of DNA lesion at 100 uM after 24 hrs by comet assay; assay type: toxicity, cell-based; conditions: hepg2, 24 h
# Method in brief: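 HepG2 cells were exposed to 100 μM for 24 h, with etoposide as positive control. Cells were embedded in agarose, lysed 2 h at 4°C at pH 10, unwound 40 min in alkali at pH >13 and electrophoresed at 25 V for 30 min at 4°C. After ethidium bromide staining, comet-tail nuclei were counted in >100 cells per field. Three independent experiments, one-way ANOVA.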
# [6] = AUC (infinity) in mouse at 10 mg/kg, po by HPLC analysis; assay type: ADME, organism-based; design: time infinity, dose 10 mg/kg, route oral; conditions: plasma; method in brief: as §2
# [7] = Total body clearance in mouse at 3 mg/kg, iv by HPLC analysis; assay type: ADME, organism-based; design: dose 3 mg/kg, route intravenous; conditions: in vivo
# Method in brief: (§3)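 Mice (20–30 g, 6–8 weeks old) were dosed i.v. or orally. Blood was drawn into lithium-heparin tubes at 3, 10, 30, 60, 120, 240, 360 and 480 min, with 3 mice per time point. Plasma was separated at 2500 × g for 15 min at 4°C within 1 h and stored at −20°C. Samples were analysed by HPLC, and AUC was calculated by the linear/log trapezoidal method.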
# Mus musculus [8] = assay: Bioavailability in mouse at 10 mg/kg by HPLC analysis; assay type: ADME, organism-based; conditions: in vivo; method in brief: as §2
# [9] = Volume of distribution in mouse at 3 mg/kg, iv by HPLC analysis; assay type: ADME, organism-based; design: dose 3 mg/kg, route intravenous; conditions: in vivo, read-out: Vz; method in brief: as §3
# [10] = target: BDNF/NT-3 growth factors receptor (Rattus norvegicus) (UniProt Q63604); assay: Agonist activity at TrkB receptor in rat primary neurons assessed as TrkB phosphorylation at tyrosine 816 at 500 nM after 15 mins by immunoblotting analysis; assay type: functional
# Method in brief: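 Primary cortical cultures from E17 rat embryos were exposed to 500 nM for 15 min. Lysates were immunoblotted for p-TrkB and p-Akt (20 μg per lane). Two replicate experiments.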
# [11] = Volume of distribution at steady state in mouse at 3 mg/kg, iv by HPLC analysis; assay type: ADME, organism-based; design: dose 3 mg/kg, route intravenous; conditions: in vivo, read-out: Vdss; method in brief: as §3
# CYP2D6 [12] = target: T2, CYP2D6 (Homo sapiens, UniProt P10635); assay: Inhibition of CYP2D6 at 3 uM; assay type: ADME
# Mus musculus [13] = assay: Agonist activity at TrkB receptor in C57BL/J6 mouse brain assessed as TrkB phosphorylation at tyrosine 816 in hippocampus at 2.5 mg/kg, po administered qd for 21 days by immunoblotting analysis
# [14] = Elimination half life in mouse at 3 mg/kg, iv by HPLC analysis; assay type: ADME, organism-based; design: dose 3 mg/kg, route intravenous; conditions: in vivo, read-out: beta t1/2; method in brief: as §2
# CYP3A4 = CYP3A4 (Homo sapiens, UniProt P08684); assay: Inhibition of CYP3A4 at 30 uM using modazolam substrate; assay type: ADME; conditions: probe midazolam (printed: modazolam)
# CYP2D6 [15] = target: T2, CYP2D6; assay: Inhibition of CYP2D6 at 30 uM; assay type: ADME
# [16] = target: Voltage-gated inwardly rectifying potassium channel KCNH2 (Homo sapiens, UniProt Q12809); assay: Inhibition of human ERG
# [17] = Tmax in mouse at 10 mg/kg, po by HPLC analysis; assay type: ADME, organism-based; design: dose 10 mg/kg, route oral; conditions: in vivo; method in brief: as §3
# [18] = Elimination half life in mouse at 10 mg/kg, po by HPLC analysis; assay type: ADME, organism-based; design: dose 10 mg/kg, route oral; conditions: in vivo, read-out: beta t1/2; method in brief: as §2
# [19] = AUC (infinity) in mouse at 3 mg/kg, iv by HPLC analysis; assay type: ADME, organism-based; design: time infinity, dose 3 mg/kg, route intravenous; conditions: plasma; method in brief: as §2
# T2 sequence (P10635 whole entry): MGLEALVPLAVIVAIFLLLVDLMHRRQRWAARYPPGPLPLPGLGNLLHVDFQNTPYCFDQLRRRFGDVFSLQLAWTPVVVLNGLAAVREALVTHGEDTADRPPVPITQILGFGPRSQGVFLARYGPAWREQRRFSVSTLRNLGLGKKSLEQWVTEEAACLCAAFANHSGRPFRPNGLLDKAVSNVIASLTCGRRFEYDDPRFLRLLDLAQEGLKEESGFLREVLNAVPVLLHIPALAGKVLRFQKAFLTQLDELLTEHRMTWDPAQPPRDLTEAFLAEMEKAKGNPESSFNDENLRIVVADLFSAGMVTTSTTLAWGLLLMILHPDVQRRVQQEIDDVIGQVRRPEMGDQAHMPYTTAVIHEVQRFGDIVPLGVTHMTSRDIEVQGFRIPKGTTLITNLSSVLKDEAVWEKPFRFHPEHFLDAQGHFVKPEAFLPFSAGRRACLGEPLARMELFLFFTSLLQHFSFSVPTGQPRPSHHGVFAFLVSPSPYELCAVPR
# Sequence of CYP2C19 (P33261 whole entry): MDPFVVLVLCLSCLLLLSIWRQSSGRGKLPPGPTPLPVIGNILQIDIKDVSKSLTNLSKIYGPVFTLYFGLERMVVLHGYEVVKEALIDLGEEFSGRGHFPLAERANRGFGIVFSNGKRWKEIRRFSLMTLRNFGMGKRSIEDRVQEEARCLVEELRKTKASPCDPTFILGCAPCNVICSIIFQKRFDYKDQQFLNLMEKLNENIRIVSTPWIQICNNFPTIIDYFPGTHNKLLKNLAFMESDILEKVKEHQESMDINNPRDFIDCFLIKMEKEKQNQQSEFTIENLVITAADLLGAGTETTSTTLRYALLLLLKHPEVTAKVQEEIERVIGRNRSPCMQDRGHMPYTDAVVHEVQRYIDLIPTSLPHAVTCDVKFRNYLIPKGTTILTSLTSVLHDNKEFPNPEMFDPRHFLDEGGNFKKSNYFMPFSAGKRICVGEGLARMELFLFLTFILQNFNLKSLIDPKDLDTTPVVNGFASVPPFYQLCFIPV
# Sequence of CYP3A4 (P08684 whole entry): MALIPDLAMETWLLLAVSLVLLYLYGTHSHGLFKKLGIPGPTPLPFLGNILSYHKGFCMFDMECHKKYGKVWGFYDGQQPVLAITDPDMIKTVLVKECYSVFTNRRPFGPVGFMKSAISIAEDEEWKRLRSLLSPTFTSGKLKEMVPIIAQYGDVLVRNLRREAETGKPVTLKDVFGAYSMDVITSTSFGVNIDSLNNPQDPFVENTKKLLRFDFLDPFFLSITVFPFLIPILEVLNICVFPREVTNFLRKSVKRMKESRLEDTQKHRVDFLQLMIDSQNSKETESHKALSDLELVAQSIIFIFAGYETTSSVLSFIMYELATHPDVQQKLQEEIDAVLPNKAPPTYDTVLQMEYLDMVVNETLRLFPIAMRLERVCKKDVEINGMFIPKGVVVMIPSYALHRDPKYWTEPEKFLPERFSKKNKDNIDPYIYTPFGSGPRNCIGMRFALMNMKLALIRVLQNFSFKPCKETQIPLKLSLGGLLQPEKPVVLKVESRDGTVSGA
# Sequence of BDNF/NT-3 growth factors receptor (Rattus norvegicus) (Q63604 whole entry): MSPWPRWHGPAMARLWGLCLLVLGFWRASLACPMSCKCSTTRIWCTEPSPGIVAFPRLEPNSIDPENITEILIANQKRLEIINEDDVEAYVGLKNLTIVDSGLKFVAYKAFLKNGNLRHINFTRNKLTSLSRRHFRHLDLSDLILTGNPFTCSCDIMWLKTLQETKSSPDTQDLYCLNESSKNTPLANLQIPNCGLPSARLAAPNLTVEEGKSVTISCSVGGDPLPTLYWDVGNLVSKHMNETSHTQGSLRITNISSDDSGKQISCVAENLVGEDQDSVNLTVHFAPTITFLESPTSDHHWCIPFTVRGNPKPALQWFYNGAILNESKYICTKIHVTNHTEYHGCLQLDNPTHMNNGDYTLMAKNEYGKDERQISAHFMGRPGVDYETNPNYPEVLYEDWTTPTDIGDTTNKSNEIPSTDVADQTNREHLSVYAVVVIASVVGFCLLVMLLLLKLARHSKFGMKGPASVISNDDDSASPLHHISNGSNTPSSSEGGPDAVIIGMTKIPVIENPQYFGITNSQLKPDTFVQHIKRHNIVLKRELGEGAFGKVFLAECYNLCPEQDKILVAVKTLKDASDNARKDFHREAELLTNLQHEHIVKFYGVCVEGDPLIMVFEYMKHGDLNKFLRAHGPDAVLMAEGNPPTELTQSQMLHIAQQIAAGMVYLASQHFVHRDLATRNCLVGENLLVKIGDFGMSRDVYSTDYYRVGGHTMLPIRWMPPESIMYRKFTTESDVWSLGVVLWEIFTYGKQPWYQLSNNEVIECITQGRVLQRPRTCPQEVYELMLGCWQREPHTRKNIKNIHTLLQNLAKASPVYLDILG
# Sequence of Voltage-gated inwardly rectifying potassium channel KCNH2 (Q12809 whole entry): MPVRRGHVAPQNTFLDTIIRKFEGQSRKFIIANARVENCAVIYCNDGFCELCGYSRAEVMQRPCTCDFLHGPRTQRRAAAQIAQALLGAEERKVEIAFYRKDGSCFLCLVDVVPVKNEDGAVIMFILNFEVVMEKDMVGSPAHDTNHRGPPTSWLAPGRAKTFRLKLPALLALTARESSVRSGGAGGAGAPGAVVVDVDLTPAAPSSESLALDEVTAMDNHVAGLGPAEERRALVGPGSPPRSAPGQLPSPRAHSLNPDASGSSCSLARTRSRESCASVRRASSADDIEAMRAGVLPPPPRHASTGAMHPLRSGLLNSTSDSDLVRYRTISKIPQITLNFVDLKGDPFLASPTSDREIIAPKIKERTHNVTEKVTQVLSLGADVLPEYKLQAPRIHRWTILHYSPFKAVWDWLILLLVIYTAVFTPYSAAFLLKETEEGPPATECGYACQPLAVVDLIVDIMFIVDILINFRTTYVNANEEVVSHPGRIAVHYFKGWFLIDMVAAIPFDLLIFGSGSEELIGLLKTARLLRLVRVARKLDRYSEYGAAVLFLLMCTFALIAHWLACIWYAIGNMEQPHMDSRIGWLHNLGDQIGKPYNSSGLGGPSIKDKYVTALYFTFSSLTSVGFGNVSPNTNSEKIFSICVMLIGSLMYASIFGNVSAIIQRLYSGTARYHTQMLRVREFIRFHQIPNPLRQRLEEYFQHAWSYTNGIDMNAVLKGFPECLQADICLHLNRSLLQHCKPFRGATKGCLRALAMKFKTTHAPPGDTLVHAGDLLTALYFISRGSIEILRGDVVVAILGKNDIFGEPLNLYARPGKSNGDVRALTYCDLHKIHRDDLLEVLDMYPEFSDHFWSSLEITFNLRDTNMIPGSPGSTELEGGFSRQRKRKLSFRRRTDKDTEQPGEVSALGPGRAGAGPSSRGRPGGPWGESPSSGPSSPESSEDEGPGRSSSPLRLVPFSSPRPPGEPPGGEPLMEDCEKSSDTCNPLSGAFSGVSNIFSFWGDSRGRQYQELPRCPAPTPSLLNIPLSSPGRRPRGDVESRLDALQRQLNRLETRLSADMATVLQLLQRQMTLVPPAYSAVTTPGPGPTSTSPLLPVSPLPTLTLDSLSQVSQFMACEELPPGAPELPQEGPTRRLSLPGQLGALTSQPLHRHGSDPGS
inhibition at 30 µM (CYP2C19) [%],"remaining at 1 h, 1 µM [5] [%]",Activity [10],inhibition at 3 µM (CYP2D6 [12]) [%],inhibition at 30 µM (CYP3A4) [%],inhibition at 30 µM (CYP2D6 [15]) [%],SMILES,Activity (Mus musculus [3]),Activity (HepG2),Activity (Mus musculus [13]),further results
57.7,25.4,Active,8.7,40.5,32,Cc1nc2ccc3c(=O)cc(-c4ccc(N5CCCC5)cc4)oc3c2[nH]1,45%,Non-toxic,Active,inhibition at 3 µM (CYP1A2): 27.3%; AUC(0-t) [1]: 19.1 ng·h/mL; Cmax [2]: 7 ng/mL; AUC(0-t) [4]: 312 ng·h/mL; AUC(0-inf) [6]: 21.6 ng·h/mL; clearance [7]: 156 mL/min/kg; F (Mus musculus [8]): 2%; Vd [9]: 23.1 L/kg; Vd [11]: 10 L/kg; half-life [14]: 1.72 h; inhibition (INH) [16]: Not Active; Tmax [17]: 2 h; half-life [18]: 0.967 h; AUC(0-inf) [19]: 320 ng·h/mL
90,1.2,Active,7.2,48.1,81.6,O=c1cc(-c2ccc(N3CCCC3)cc2)oc2c1ccc1cc[nH]c12,inactive,Non-toxic,Active,–
